Usually pKb stands for the negative decadic logarithm of the Kb, by convention in mol/L. A higher pKb goes with a small Kb.

Experimental findings from ChEMBL document CHEMBL3758148, “4-Phenylpyridin-2-one Derivatives: A Novel Class of Positive Allosteric Modulator of the M1 Muscarinic Acetylcholine Receptor” (J Med Chem, 2016) are described below.

Experiment [1] addresses T1, Muscarinic acetylcholine receptor M1 (Homo sapiens) (UniProt P11229).
T1 sequence (whole entry): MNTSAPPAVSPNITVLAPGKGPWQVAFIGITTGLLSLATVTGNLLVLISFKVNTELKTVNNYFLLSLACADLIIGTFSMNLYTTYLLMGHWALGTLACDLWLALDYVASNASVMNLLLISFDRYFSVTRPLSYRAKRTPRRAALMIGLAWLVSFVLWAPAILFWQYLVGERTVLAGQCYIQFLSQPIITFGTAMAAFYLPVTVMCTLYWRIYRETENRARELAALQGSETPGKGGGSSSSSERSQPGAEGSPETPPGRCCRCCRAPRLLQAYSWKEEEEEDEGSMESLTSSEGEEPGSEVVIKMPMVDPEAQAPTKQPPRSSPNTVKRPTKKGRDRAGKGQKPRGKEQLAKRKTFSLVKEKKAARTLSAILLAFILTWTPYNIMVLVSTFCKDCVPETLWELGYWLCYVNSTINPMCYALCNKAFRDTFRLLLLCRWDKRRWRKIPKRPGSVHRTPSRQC
As to the kind of experiment: Positive allosteric modulation of human muscarinic M1 receptor expressed in CHO Flp-In cells assessed as functional cooperativity with acetylcholine measured as IP1 accumulation upto 30 uM after 1 hr by HTRF method. The class given is cell-based. The method, boiled down: (§1)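 Suspended Flp-In CHO cells stably expressing hM1, stimulated at 10⁶ cells/ml in HEPES buffer with 50 mM LiCl, pH 7.4, using increasing ACh with or without increasing modulator, 1 h at 37 °C, 5% CO2. IP1 read by HTRF (665/590 nm ratio). Curves fitted globally to the operational model of allosterism, with KB fixed from binding. Mean ± SEM, ≥3 experiments in duplicate.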
A general note: Time-resolved FRET reads energy transfer from a long-lived donor to a nearby acceptor.

The target in experiment [2] is T1, Muscarinic acetylcholine receptor M1 (Homo sapiens). As to the kind of experiment: Displacement of [3H]NMS from human muscarinic M1 receptor expressed in CHO Flp-In cells after 1 hr by microbeta liquid scintillation counting-based radioligand binding assay. The class given is cell-based. The gist of the method: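 Intact adherent Flp-In CHO cells expressing hM1 (10⁴ cells/well), incubated with 0.2 nM [3H]NMS, varying ACh and modulator in HEPES-buffered saline pH 7.4 for 1 h at 37 °C. Washed with ice-cold 0.9% NaCl, then scintillation counted. Fitted to an allosteric ternary complex model with [3H]NMS KA 0.2 nM. Mean ± SEM, ≥3 experiments in duplicate.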
(Loss of bound radioactivity is the signal in a displacement assay; it reports binding, not function.)

Experiment [3] shares this target. The experiment is described as follows: Allosteric agonist activity at human muscarinic M1 receptor expressed in CHO Flp-In cells assessed as intrinsic activity measured as IP1 accumulation after 1 hr by HTRF method. The class given is functional, cell-based. The method, boiled down: as §1
Experiment [4] has the same target. As to the kind of experiment: Positive allosteric modulation of human muscarinic M1 receptor expressed in CHO Flp-In cells assessed as functional cooperativity with acetylcholine measured as IP1 accumulation after 1 hr by HTRF method. The class given is cell-based. The method, boiled down: as §1

Active and inactive are the calls of the source. The calls are words filed in the database; no cut-off is given here.

For `Nc1ccccc1-c1ccn([C@H]2CCCC[C@@H]2O)c(=O)c1` (racemic), the result in experiment [1] was inactive. The same molecule had a pKb in experiment [2] of 3.86.
For `O=c1cc(-c2ccccc2OCc2ccc(Br)cc2)ccn1[C@H]1CCCC[C@@H]1O` (racemic), the result in experiment [1] was inactive. In experiment [2], the Kb came out at 58 µM and the negative-log Kb (pKb) came out at 4.24.
Taken in the same sequence, the figures for `O=c1cc(-c2ccccc2OCc2ccccc2C(F)(F)F)ccn1[C@H]1CCCC[C@@H]1O` (racemic) were “inactive”, 33 µM and 4.48.
Taken in the same sequence, the figures for `O=c1cc(-c2ccccc2OCc2ccc(Br)cc2F)ccn1[C@H]1CCCC[C@@H]1O` (racemic) were “inactive”, 18 µM and 4.75.
For `O=c1cc(-c2ccccc2NCc2ccc(-c3ccccc3)cc2)ccn1[C@H]1CCCC[C@@H]1O` (racemic) the same measures were “inactive”, 69 µM and 4.16.
For `O=c1cc(-c2ccccc2OCc2ccc(-c3cnn(Cc4ccccc4)c3)cc2)ccn1[C@H]1CCCC[C@@H]1O` (racemic), the result in experiment [1] was inactive. Moreover, in experiment [2], the Kb was 21 µM and the pKb came out at 4.68.
For `O=c1cc(-c2ccccc2OCc2ccc(Oc3ccccc3)cc2)ccn1[C@H]1CCCC[C@@H]1O` (racemic) the same measures were “inactive”, 19 µM and 4.71.
`O=c1cc(-c2ccccc2NCc2ccc(-c3ccncc3)cc2)ccn1[C@H]1CCCC[C@@H]1O` (racemic): the result in experiment [1] was inactive. In experiment [2], this molecule showed a Kb of 9.3 µM and a negative-log Kb (pKb) of 5.03.
Taken in the same sequence, the figures for `O=c1cc(-c2ccccc2NCc2ccc(Br)cc2)ccn1[C@H]1CCCC[C@@H]1O` (racemic) were “inactive”, 45 µM and 4.35.
`O=c1cc(-c2ccccc2O)ccn1[C@H]1CCCC[C@@H]1O` (racemic): the outcome in experiment [1] was inactive. In experiment [2], the Kb came out at 79 µM and the pKb was found to be 4.1.
For `COc1ccccc1COc1ccccc1-c1ccn([C@H]2CCCC[C@@H]2O)c(=O)c1` (racemic) the same measures were “inactive”, 30 µM and 4.53.
Turning to `Cn1cc(-c2ccc(COc3c(F)ccc(F)c3-c3ccn([C@H]4CCCC[C@@H]4O)c(=O)c3)cc2)cn1` (racemic), in experiment [2], the Kb turned out to be 42 µM and the pKb stood at 4.38. For the same molecule, in experiment [3], the Intrinsic activity worked out at 1.34 and the log(IA) is 0.13. In addition, in experiment [4], the log(activity) was -0.41.
In experiment [2], `O=c1cc(-c2ccccc2OCc2ccc(-c3cnn(CCO)c3)cc2)ccn1[C@H]1CCCC[C@@H]1O` (racemic) came in with a Kb of 37 µM and a negative-log Kb (pKb) of 4.43. Further, in experiment [3], the Intrinsic activity is 0.77 and the log(IA) was -0.11. Moreover, in experiment [4], the log(activity) was 2.49.
`NC(=O)c1ccc(COc2ccccc2-c2ccn([C@H]3CCCC[C@@H]3O)c(=O)c2)cc1` (racemic): in experiment [2], the Kb turned out to be 22 µM and the negative logarithm of the Kb (pKb) is 4.66. For the same molecule, in experiment [3], the Intrinsic activity amounted to 0.89 and the log(IA) amounted to 0.05. In addition, the log(activity) in experiment [4] worked out at 2.36.
As for `N#Cc1ccccc1COc1ccccc1-c1ccn([C@H]2CCCC[C@@H]2O)c(=O)c1` (racemic), in experiment [1], the outcome was inactive. Further, in experiment [2], the Kb was determined as 42 µM and the pKb stood at 4.38.
In experiment [2], `N#Cc1cccc(COc2ccccc2-c2ccn([C@H]3CCCC[C@@H]3O)c(=O)c2)c1` (racemic) yielded a Kb of 87 µM and a pKb of 4.06. Also, in experiment [3], the Intrinsic activity amounted to 0.25 and the log(IA) is -0.59. The log(activity) in experiment [4] stood at 0.88.
In the case of `O=c1cc(-c2ccccc2OCc2ccc(-c3cnn(CC4CCCCC4)c3)cc2)ccn1[C@H]1CCCC[C@@H]1O` (racemic), the outcome in experiment [1] was inactive. In experiment [2], this molecule gave a Kb of 30 µM and a pKb of 4.52.
In experiment [2], `O=c1cc(-c2ccccc2OCc2ccccc2)ccn1[C@H]1CCCC[C@@H]1O` (racemic) had a Kb of 28 µM and a negative logarithm of the Kb (pKb) of 4.55. In experiment [3], the Intrinsic activity is 0.58 and the log(IA) is -0.24. In addition, the log(activity) in experiment [4] stood at 0.94.
For `CCn1cc(-c2ccc(COc3ccccc3-c3ccn([C@H]4CCCC[C@@H]4O)c(=O)c3)cc2)cn1` (racemic) the same measures were 41 µM, 4.38, 0.89, -0.05 and 2.26.
For `O=c1cc(-c2ccccc2OCc2ccc(C(F)(F)F)cc2)ccn1[C@H]1CCCC[C@@H]1O` (racemic) the same measures were 36 µM, 4.44, 0.77, -0.11 and 0.4.
Take `O=c1cc(-c2ccccc2OCc2ccc(-c3cnn(C4CCCC4)c3)cc2)ccn1[C@H]1CCCC[C@@H]1O` (racemic): in experiment [2], the Kb turned out to be 4 µM and the negative logarithm of the Kb (pKb) was determined as 5.45. For the same molecule, in experiment [3], the Intrinsic activity amounted to 0.38 and the log(IA) is -0.42. Also, in experiment [4], the log(activity) is 1.92.
In experiment [2], `O=c1cc(-c2ccccc2NCc2ccc(-c3cncnc3)cc2)ccn1[C@H]1CCCC[C@@H]1O` (racemic) came in with a negative logarithm of the Kb (pKb) of 3.86. Moreover, in experiment [3], the Intrinsic activity was found to be 1.1 and the log(IA) was 0.04. Further, in experiment [4], the log(activity) was 0.68.
